The Tm is the temperature at which the thermal transition is half complete.

In ChEMBL document CHEMBL1151702, “Using an aryl phenanthroimidazole moiety as a conjugated flexible intercalator to improve the hybridization efficiency of a triplex-forming oligonucleotide” (Bioorg Med Chem, 2008) one finds Tm data, which are given here for five molecules.

Common to all, as to type: nucleic-acid assay
Assay [1] deals with Nucleic Acid. As to the kind of experiment: Binding affinity to synthetic oligonucleotide ON19 at 1.0 uM at pH 6.0 by thermal denaturation study. The method, boiled down:
(§1)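 Duplex melting: complementary strands at 1.0 µM each in 20 mM sodium cacodylate, 100 mM NaCl, 10 mM MgCl₂, at the pH of the line. Annealed at 80 °C for 5 min, then cooled to 5 °C and held 30 min. UV absorbance read at 260 nm with heating at 1.0 °C/min; Tm is the maximum of the first-derivative curve.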

Assay [2] relates to Nucleic Acid. As to the kind of experiment: Binding affinity to synthetic oligonucleotide ON20 at 1.0 uM at pH 7.0 by thermal denaturation study. The method in brief: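 DNA/RNA antiparallel duplex: each strand at 1.0 µM in 10 mM sodium phosphate, 140 mM NaCl, 1 mM EDTA, pH 7.0. Heated to 80 °C for 5 min, cooled to 5 °C and held 30 min. Absorbance followed at 260 nm during a 1.0 °C/min temperature ramp; Tm is the first-derivative maximum.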

Assay [3] deals with Nucleic Acid. In words: Binding affinity to synthetic oligonucleotide ON18 at 1.0 uM at pH 6.0 by thermal denaturation study. The method in brief: as §1
In assay [4] the test system is Nucleic Acid. As to the kind of experiment: Binding affinity to synthetic oligonucleotide ON19 at 1.0 uM at pH 7.2 by thermal denaturation study. The method, boiled down: as §1
In assay [5] the test system is Nucleic Acid. As to the kind of experiment: Binding affinity to synthetic double stranded DNA D1 at 1.5 uM at pH 7.2 by thermal denaturation study. The method in brief: (§2)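 Parallel triplex melting: target duplex assembled from strands at 1.0 µM each, TFO third strand added at 1.5 µM. Buffer 20 mM sodium cacodylate, 100 mM NaCl, 10 mM MgCl₂, at the pH of the line. Samples heated to 80 °C for 5 min, cooled to 5 °C and held 30 min. Absorbance read at 260 nm while heating at 1.0 °C/min; Tm taken as the first-derivative maximum.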

Assay [6] has as its system Nucleic Acid. As to the kind of experiment: Binding affinity to synthetic double stranded DNA D1 at 1.5 uM at pH 6.0 by thermal denaturation study. The method in brief: as §2

Regarding `Cc1cn([C@H]2C[C@H](OP(=O)(O)OC[C@H]3O[C@@H](n4cc(C)c(=O)[nH]c4=O)C[C@@H]3OP(=O)(O)OC[C@H]3O[C@@H](n4cc(C)c(=O)[nH]c4=O)C[C@@H]3O[PH](O)(O)OC[C@H]3O[C@@H](n4cc(C)c(=O)[nH]c4=O)C[C@@H]3OP(=O)(O)OC[C@H]3O[C@@H](n4cc(C)c(=O)[nH]c4=O)C[C@@H]3OP(=O)(O)OC[C@H]3O[C@@H](n4cc(C)c(=O)[nH]c4=O)C[C@@H]3O)[C@@H](COC[C@@H](CCOc3ccc(-c4nc5c6ccccc6c6ccccc6c5[nH]4)cc3)OP(=O)(O)O[C@H]3C[C@H](n4ccc(N)nc4=O)O[C@@H]3COP(=O)(O)O[C@H]3C[C@H](n4cc(C)c(=O)[nH]c4=O)O[C@@H]3COP(=O)(O)O[C@H]3C[C@H](n4cc(C)c(=O)[nH]c4=O)O[C@@H]3COP(=O)(O)O[C@H]3C[C@H](n4cc(C)c(=O)[nH]c4=O)O[C@@H]3COP(=O)(O)O[C@H]3C[C@H](n4ccc(N)nc4=O)O[C@@H]3COP(=O)(O)O[C@H]3C[C@H](n4ccc(N)nc4=O)O[C@@H]3COP(=O)(O)O[C@H]3C[C@H](n4ccc(N)nc4=O)O[C@@H]3COP(=O)(O)O[C@H]3C[C@H](n4ccc(N)nc4=O)O[C@@H]3CO)O2)c(=O)[nH]c1=O`, the midpoint of thermal melting (Tm) came to 51 °C in the assay on Nucleic Acid [1]; 51 °C in the assay with Nucleic Acid [2]; 34.5 °C in the assay with Nucleic Acid [3]; 50.5 °C in the assay with Nucleic Acid [4]; 25 °C in the assay on Nucleic Acid [5]; 43.5 °C in the assay on Nucleic Acid [6].
Consider `Cc1cn([C@H]2C[C@H](OP(=O)(O)OC[C@H]3O[C@@H](n4cc(C)c(=O)[nH]c4=O)C[C@@H]3OP(=O)(O)OC[C@H]3O[C@@H](n4cc(C)c(=O)[nH]c4=O)C[C@@H]3OP(=O)(O)OC[C@H]3O[C@@H](n4ccc(N)nc4=O)C[C@@H]3OP(=O)(O)OC[C@H]3O[C@@H](n4cc(C)c(=O)[nH]c4=O)C[C@@H]3OP(=O)(O)OC[C@H]3O[C@@H](n4cc(C)c(=O)[nH]c4=O)C[C@@H]3OP(=O)(O)OC[C@H]3O[C@@H](n4cc(C)c(=O)[nH]c4=O)C[C@@H]3O[PH](O)(O)OC[C@H]3O[C@@H](n4cc(C)c(=O)[nH]c4=O)C[C@@H]3OP(=O)(O)OC[C@H]3O[C@@H](n4cc(C)c(=O)[nH]c4=O)C[C@@H]3OP(=O)(O)OC[C@H]3O[C@@H](n4cc(C)c(=O)[nH]c4=O)C[C@@H]3O)[C@@H](COP(=O)(O)O[C@H]3C[C@H](n4ccc(N)nc4=O)O[C@@H]3COP(=O)(O)O[C@H]3C[C@H](n4ccc(N)nc4=O)O[C@@H]3COP(=O)(O)O[C@H]3C[C@H](n4ccc(N)nc4=O)O[C@@H]3COP(=O)(O)O[C@H]3C[C@H](n4ccc(N)nc4=O)O[C@@H]3COP(=O)(O)O[C@H](CO)COCc3ccc(C#Cc4ccc5ccc6cccc7ccc4c5c67)cc3)O2)c(=O)[nH]c1=O`, for which the Tm in the assay on Nucleic Acid [1] came to 53 °C; in the assay on Nucleic Acid [3], 36 °C; with Nucleic Acid [4] it was 52 °C; with Nucleic Acid [5], 20.5 °C; with Nucleic Acid [6], 44.5 °C.
For `Cc1cn([C@H]2C[C@H](OP(=O)(O)OC[C@H]3O[C@@H](n4cc(C)c(=O)[nH]c4=O)C[C@@H]3OP(=O)(O)OC[C@H]3O[C@@H](n4cc(C)c(=O)[nH]c4=O)C[C@@H]3O[PH](O)(O)OC[C@H]3O[C@@H](n4cc(C)c(=O)[nH]c4=O)C[C@@H]3OP(=O)(O)OC[C@H]3O[C@@H](n4cc(C)c(=O)[nH]c4=O)C[C@@H]3OP(=O)(O)OC[C@H]3O[C@@H](n4cc(C)c(=O)[nH]c4=O)C[C@@H]3O)[C@@H](COC[C@@H](COCc3ccc(C#Cc4ccc5ccc6cccc7ccc4c5c67)cc3)OP(=O)(O)O[C@H]3C[C@H](n4ccc(N)nc4=O)O[C@@H]3COP(=O)(O)O[C@H]3C[C@H](n4cc(C)c(=O)[nH]c4=O)O[C@@H]3COP(=O)(O)O[C@H]3C[C@H](n4cc(C)c(=O)[nH]c4=O)O[C@@H]3COP(=O)(O)O[C@H]3C[C@H](n4cc(C)c(=O)[nH]c4=O)O[C@@H]3COP(=O)(O)O[C@H]3C[C@H](n4ccc(N)nc4=O)O[C@@H]3COP(=O)(O)O[C@H]3C[C@H](n4ccc(N)nc4=O)O[C@@H]3COP(=O)(O)O[C@H]3C[C@H](n4ccc(N)nc4=O)O[C@@H]3COP(=O)(O)O[C@H]3C[C@H](n4ccc(N)nc4=O)O[C@@H]3CO)O2)c(=O)[nH]c1=O`, the Tm came out at 44.5 °C in the assay on Nucleic Acid [1], 30 °C in the assay with Nucleic Acid [3], 21.5 °C in the assay with Nucleic Acid [5] and 39.5 °C with Nucleic Acid [6].
Take `Cc1cn([C@H]2C[C@H](OP(=O)(O)OC[C@H]3O[C@@H](n4cc(C)c(=O)[nH]c4=O)C[C@@H]3OP(=O)(O)OC[C@H]3O[C@@H](n4cc(C)c(=O)[nH]c4=O)C[C@@H]3O[PH](O)(O)OC[C@H]3O[C@@H](n4cc(C)c(=O)[nH]c4=O)C[C@@H]3OP(=O)(O)OC[C@H]3O[C@@H](n4cc(C)c(=O)[nH]c4=O)C[C@@H]3OP(=O)(O)OC[C@H]3O[C@@H](n4cc(C)c(=O)[nH]c4=O)C[C@@H]3O)[C@@H](COC[C@@H](CCOc3ccc(-c4ncc[nH]4)c4ccccc34)OP(=O)(O)O[C@H]3C[C@H](n4ccc(N)nc4=O)O[C@@H]3COP(=O)(O)O[C@H]3C[C@H](n4cc(C)c(=O)[nH]c4=O)O[C@@H]3COP(=O)(O)O[C@H]3C[C@H](n4cc(C)c(=O)[nH]c4=O)O[C@@H]3COP(=O)(O)O[C@H]3C[C@H](n4cc(C)c(=O)[nH]c4=O)O[C@@H]3COP(=O)(O)O[C@H]3C[C@H](n4ccc(N)nc4=O)O[C@@H]3COP(=O)(O)O[C@H]3C[C@H](n4ccc(N)nc4=O)O[C@@H]3COP(=O)(O)O[C@H]3C[C@H](n4ccc(N)nc4=O)O[C@@H]3COP(=O)(O)O[C@H]3C[C@H](n4ccc(N)nc4=O)O[C@@H]3CO)O2)c(=O)[nH]c1=O`: the Tm in the assay on Nucleic Acid [6] was 13.5 °C.
For the molecule `Cc1cn([C@H]2C[C@H](OP(=O)(O)OC[C@H]3O[C@@H](n4ccc(N)nc4=O)C[C@@H]3OP(=O)(O)OC[C@H]3O[C@@H](n4cc(C)c(=O)[nH]c4=O)C[C@@H]3OP(=O)(O)O[C@@H](COCc3ccc(C#Cc4ccc5ccc6cccc7ccc4c5c67)cc3)COC[C@H]3O[C@@H](n4cc(C)c(=O)[nH]c4=O)C[C@@H]3OP(=O)(O)OC[C@H]3O[C@@H](n4cc(C)c(=O)[nH]c4=O)C[C@@H]3O[PH](O)(O)OC[C@H]3O[C@@H](n4cc(C)c(=O)[nH]c4=O)C[C@@H]3OP(=O)(O)OC[C@H]3O[C@@H](n4cc(C)c(=O)[nH]c4=O)C[C@@H]3OP(=O)(O)OC[C@H]3O[C@@H](n4cc(C)c(=O)[nH]c4=O)C[C@@H]3O)[C@@H](COC[C@H](COCc3ccc(C#Cc4ccc5ccc6cccc7ccc4c5c67)cc3)OP(=O)(O)O[C@H]3C[C@H](n4cc(C)c(=O)[nH]c4=O)O[C@@H]3COP(=O)(O)O[C@H]3C[C@H](n4cc(C)c(=O)[nH]c4=O)O[C@@H]3COP(=O)(O)O[C@H]3C[C@H](n4ccc(N)nc4=O)O[C@@H]3COP(=O)(O)O[C@H]3C[C@H](n4ccc(N)nc4=O)O[C@@H]3COP(=O)(O)O[C@H]3C[C@H](n4ccc(N)nc4=O)O[C@@H]3COP(=O)(O)O[C@H]3C[C@H](n4ccc(N)nc4=O)O[C@@H]3CO)O2)c(=O)[nH]c1=O`, the Tm in the assay on Nucleic Acid [1] worked out at 41 °C; with Nucleic Acid [3] it was 38 °C; in the assay on Nucleic Acid [4], 38 °C; in the assay on Nucleic Acid [5] it was 43 °C; in the assay with Nucleic Acid [6], 56.5 °C.
